Test results taken from ChEMBL document CHEMBL4229393, “Duocarmycin SA, a potent antitumor antibiotic, sensitizes glioblastoma cells to proton radiation” (Bioorg Med Chem Lett, 2018).
Calls of active or inactive are those of the source. The calls are words filed in the database; no cut-off is given here.

Key:
U138-MG [1] = assay: Induction of necrosis in human U138MG cells at 0.1 nM after 72 hrs in presence of 6 Gy dose of proton irradiation by 7-AAD staining based flow cytometry; type: functional, cell-based
U138-MG [2] = assay: Induction of necrosis in human U138MG cells assessed as dose enhancement ratio at 0.1 nM after 72 hrs in presence of 2 Gy dose of proton irradiation by 7-AAD staining based flow cytometry; type: functional
Procedure, shortened: (§1)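 Flow cytometry of U-138 MG cells 72 h after 0.1 nM drug combined with 2 Gy protons: annexin V for apoptosis, 7-AAD for necrosis. The enhancement ratio was derived against single treatments.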

U138-MG [3] = assay: Cytotoxicity against human U138MG cells assessed as decrease in cell viability after 72 hrs by trypan blue dye based assay; type: functional
U138-MG [4] = assay: Cytotoxicity against human U138MG cells assessed as cell survival at 0.1 nM after 72 hrs by trypan blue dye based assay; type: functional; conditions: read-out: Survival
U138-MG [5] = assay: Induction of necrosis in human U138MG cells at 0.1 nM after 72 hrs by 7-AAD staining based flow cytometry; type: functional, cell-based
Procedure, shortened: (§2)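 U-138 MG cells were treated with 0.1 nM drug and analysed by flow cytometry at 72 h: annexin V binding for apoptosis and 7-AAD uptake for necrosis.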

U138-MG [6] = assay: Anticlonogenic activity against human U138MG cells assessed as dose enhancement ratio pretreated for 2 hrs followed by 1 to 8 Gy dose of proton irradiation measured after 10 to 14 days by methylene blue staining based method; type: functional
Procedure, shortened: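 U-138 MG clonogenic assay: cells were pretreated with 0.001 nM drug, then given 1–8 Gy protons. Colonies of 50 or more cells were counted at 14 days. The ratio compares the combined survival fraction with that expected from each modality given separately.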

U138-MG [7] = assay: Cytotoxicity against human U138MG cells assessed as cell survival at higher doses after 72 hrs by trypan blue dye based assay; type: functional
U138-MG [8] = assay: Cytotoxicity against human U138MG cells assessed as cell survival at 0.5 nM after 72 hrs by trypan blue dye based assay; type: functional; conditions: read-out: Survival
U138-MG [9] = assay: Induction of apoptosis in human U138MG cells at 0.1 nM after 72 hrs by Annexin V staining based flow cytometry; type: functional, cell-based; procedure, shortened: as §2
U138-MG [10] = assay: Cytotoxicity against human U138MG cells assessed as dose enhancement ratio at 0.1 nM after 72 hrs in presence of 2 Gy dose of proton irradiation by trypan blue dye based assay; type: functional
Procedure, shortened: (§3)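 U-138 MG cells received the drug at 0.1, 0.5 or 1.0 nM, alone or combined with a 2 Gy proton exposure. Viable cell number was counted at 72 h. The dose enhancement ratio was calculated from combined versus single treatments.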

U138-MG [11] = assay: Induction of apoptosis in human U138MG cells at 0.1 nM after 72 hrs in presence of 6 Gy dose of proton irradiation by Annexin V staining based flow cytometry; type: functional, cell-based
U138-MG [12] = assay: Anticlonogenic activity against human U138MG cells assessed as decrease in cell survival pretreated for 2 hrs followed by 1 to 8 Gy dose of proton irradiation measured after 10 to 14 days by methylene blue staining based method; type: functional; conditions: light or radiation study
Procedure, shortened: (§4)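 U-138 MG cells were exposed to 0.001 nM drug before proton irradiation at 1–8 Gy. Colonies of at least 50 cells were counted 14 days after exposure, and survival fractions and curves were derived.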

U138-MG [13] = assay: Induction of apoptosis in human U138MG cells assessed as dose enhancement ratio at 0.1 nM after 72 hrs in presence of 2 Gy dose of proton irradiation by Annexin V staining based flow cytometry; type: functional; procedure, shortened: as §1
U138-MG [14] = assay: Cytotoxicity against human U138MG cells assessed as decrease in cell viability at 0.5 to 1 nM after 72 hrs in presence of 2 Gy dose of proton irradiation by trypan blue dye based assay; type: functional; procedure, shortened: as §3
U138-MG [15] = assay: Anticlonogenic activity against human U138MG cells assessed as decrease in cell survival after 14 days by methylene blue staining based method; type: functional; conditions: 336 h
Procedure, shortened: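 Clonogenic survival of U-138 MG human glioblastoma cells after drug exposure alone. Colonies of 50 or more cells were counted 14 days after exposure, and survival curves were calculated from the counts.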

U138-MG [16] = assay: Anticlonogenic activity against human U138MG cells assessed as cell survival at 0.001 nM pretreated for 2 hrs followed by 1 to 8 Gy dose of proton irradiation measured after 10 to 14 days by methylene blue staining based method; type: functional; conditions: light or radiation study, read-out: Survival; procedure, shortened: as §4

SMILES: COC(=O)c1cc2c([nH]1)C(=O)C=C1N(C(=O)c3cc4cc(OC)c(OC)c(OC)c4[nH]3)C[C@H]3C[C@]123 [DUOCARMYCIN]
- Activity (U138-MG [1]): inactive
- Ratio (U138-MG [2]): 4
- Activity (U138-MG [3]): Dose-dependent effect
- IC50 (U138-MG [3]): 0.4 nM
- viability at 0.0001 µM (U138-MG [4]): 65%
- Activity (U138-MG [5]): Active
- Ratio (U138-MG [6]): 2.17
- Activity (U138-MG [7]): Active
- viability at 0.0005 µM (U138-MG [8]): 25%
- Activity (U138-MG [9]): Active
- Ratio (U138-MG [10]): 1.6
- Activity (U138-MG [11]): inactive
- IC50 (U138-MG [12]): 0.443 nM
- Ratio (U138-MG [13]): 2.5
- Activity (U138-MG [14]): Active
- IC50 (U138-MG [15]): 0.0018 nM
- viability at 1 pM (U138-MG [16]): 54%
